Assay results as given in ChEMBL document CHEMBL3870302, “Computer-aided identification, synthesis and evaluation of substituted thienopyrimidines as novel inhibitors of HCV replication” (Eur J Med Chem, 2016).

Assays:
Hepatitis C virus = assay: Antiviral activity against Hepatitis C virus genotype 1b infected in human HuH5.2 cells after 72 hrs by luciferase reporter gene assay; format: functional, cell-based, Hepacivirus hominis
How it was run: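 Huh 5-2 cells with genotype 1b I389luc-ubi-neo/NS3-3'/5.1 subgenomic replicon, seeded 6 500 cells/well in DMEM/10% FCS without Geneticin, overnight 37 °C. Compound (DMSO stock diluted in medium) in 1:5 four-step or 1:2 eight-step series, 72 h. Cells PBS-washed, lysed 5 min, luciferase luminescence read, converted to % untreated control; EC50 from dose-response curve, mean of ≥2 independent experiments.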

[1] = Cytotoxicity against human HuH5.2 cells assessed as reduction in metabolic activity after 72 hrs by MTS assay; format: toxicity, cell-based, Huh-5-2; settings: HuH5.2 cells
How it was run: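 Run in parallel with the replicon assay: Huh 5-2 replicon cells, 6 500 cells/well, compound series for 72 h at 37 °C, 5% CO2. Medium then replaced with 5% MTS in phenol red-free medium for 1.5 h. Absorbance at 498 nm expressed as % untreated cells; CC50 from dose-response curve as 50% reduction in metabolic activity, mean of ≥2 experiments.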

[2] = Selectivity index, ratio of CC50 for human HuH5.2 cells to EC50 for hepatitis C virus genotype 1b infected in human HuH5.2 cells; format: toxicity, cell-based; settings: HuH5.2 cells, read-out: Ratio CC50/EC50
How it was run: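 Ratio of CC50 (MTS metabolic read-out, 72 h) to EC50 (replicon luciferase read-out, 72 h), both measured in parallel on Huh 5-2 genotype 1b replicon cells.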

[3] = Inhibition of Hepatitis C virus genotype 1b (con1) full length C-terminal His-tagged NS3 helicase expressed in Escherichia coli Rosette(DE3) assessed as inhibition of 5'-Cy5/3'-IAbRQ-labeled DNA unwinding activity by molecular beacon assay; set-up: species or system Hepatitis C virus (isolate Con1)
How it was run: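 Molecular beacon unwinding assay: 25 mM MOPS pH 6.5, 1.25 mM MgCl2, 5% DMSO, 5 µg/ml BSA, 0.01% Tween20, 0.05 mM DTT, 5 nM fluorescent DNA substrate, 12.5 nM NS3h, 1 mM ATP.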

[4] = Hepatitis C virus, genotype 1b, Huh-5-2, 72 h

| SMILES | EC50 (Hepatitis C virus; [4]) [µM] | EC90 (Hepatitis C virus; [4]) [µM] | CC50 at 72 h [1] [µM] | selectivity ratio [2] | IC50 [3] [µM] | EC50 (Hepatitis C virus) [µM] | EC90 (Hepatitis C virus) [µM] |
| --- | --- | --- | --- | --- | --- | --- | --- |
| NNc1ncnc2sc3c(c12)CCCC3 | 23.1 | 47.4 | 247 | 10.7 | – | – | – |
| CCOc1ccc2sc(NS(=O)(=O)c3ccc(OC)c(OC)c3)nc2c1 | > 127 | > 127 | > 127 | – | – | – | – |
| COc1ccc(-c2c3c(nc4sc5c(O)nc(C)nc5c24)CCC3)cc1 | 21 | – | 128 | 6.1 | – | – | – |
| COc1ccc(-c2c(C#N)c(SCC(N)=O)nc3c2CCCC3)cc1 | 130 | > 142 | > 142 | > 1.1 | – | – | – |
| O=C(CCN1C(=O)c2cccc3cccc(c23)C1=O)N1CCN(Cc2ccc3c(c2)OCO3)CC1 | 32 | – | > 106 | > 3.3 | – | – | – |
| CC(=O)Nc1ccc(/C=C2\C=C(C(O)c3ccc(NC(C)=O)cc3)c3ccccc32)cc1 (stereo not given) | 21.5 | – | 48.8 | 2.3 | – | – | – |
| O=S(=O)(Nc1ccc(O)c(Sc2ncn[nH]2)c1)c1cccc2ccccc12 | 42.2 | – | > 126 | > 2.9 | – | – | – |
| Cc1c(Cl)sc2ncnc(NNC(=O)c3ccccn3)c12 | 0.088 | 0.286 | > 9.38 | > 106 | > 1000 | – | – |
| C/C(=N\Nc1ncnc2sc3c(c12)CCCC3)c1cccc(O)c1 | 403 | > 443 | > 443 | > 1.1 | – | – | – |
| O=C(Nc1ccc(S(=O)(=O)O)c2ccccc12)c1ccc(C(=O)Nc2ccc(S(=O)(=O)O)c3ccccc23)cc1 | > 86 | > 86 | > 86 | – | – | – | – |
| O=C(NNc1ncnc2sc3c(c12)CCCC3)c1cccnc1 | 128 | > 307 | > 307 | > 2.4 | – | – | – |
| C/C(=N\Nc1ncnc2sc3ccccc3c12)c1nc2ccccc2[nH]1 | 1.1 | 3.25 | 19.1 | 17.4 | > 1000 | – | – |
| O=C(NNc1ncnc2sc3c(c12)CCCC3)c1cccs1 | 31.1 | – | 36.7 | 1.2 | – | – | – |
| COc1ccc(C(N)=O)cc1NS(=O)(=O)c1cccc2cccnc12 | > 140 | > 140 | > 140 | – | – | – | – |
| CCc1ccc(S(=O)(=O)Nc2cc3c(C(=O)OC)c(C)oc3c3ccccc23)cc1 | 1.1 | – | 4.7 | 4.3 | – | – | – |
| O=C(NNc1ncnc2sc3ccccc3c12)c1ccccc1O | 0.832 | 1.6 | 108 | 130 | – | – | – |
| C/C(=N\Nc1ncnc2sc3c(c12)CCCC3)c1ccco1 | 18.2 | – | 58.9 | 3.2 | – | – | – |
| O=C(NNc1ncnc2sccc12)c1ccccc1O | 12 | > 38.8 | > 349 | > 27 | – | – | – |
| C/C(=N\Nc1ncnc2sc3c(c12)CCC3)c1cc(O)ccc1O | 17.8 | 17.6 | > 367 | > 20.6 | – | – | – |
| c1cnc2c(Nc3ncnc4sc5c(c34)CCCC5)cccc2c1 | 186 | > 100 | > 301 | > 1.6 | – | – | – |
| C/C(=N\Nc1ncnc2sc3c(c12)CCCC3)c1ccc[nH]1 | 5.26 | 12.8 | 19.5 | 3.7 | – | – | – |
| C/C(=N\Nc1nc(C)nc2sc3c(c12)CCCC3)c1ccccc1O | 115 | > 94.6 | > 284 | > 2.5 | – | – | – |
| O=C(NNc1ncnc2sc3c(c12)CCCC3)c1ccco1 | 199 | – | 230 | 1.2 | – | – | – |
| C/C(=N/Nc1ncnc2sccc12)c1cnccn1 | 5.04 | 1.79 | 9.01 | 1.8 | – | – | – |
| C/C(=N\Nc1ncnc2sc3ccccc3c12)c1cnccn1 | 0.415 | 0.858 | 1.99 | 6.4 | – | – | – |
| COC(=O)c1ccc(N2C(=O)CC(S/C(=N\c3ccccc3)NCc3ccc4c(c3)OCO4)C2=O)cc1 (stereo not given) | 12.8 | – | 62.6 | 4.9 | – | – | – |
| CCOc1cccc(C(=O)Nc2cc(C(=O)OC)ccc2N2CCN(CC)CC2)c1 | 38.9 | – | 61.7 | 1.6 | – | – | – |
| O=C(NNc1ncnc2sc3ccccc3c12)c1cc(O)ccc1O | 0.681 | 2.14 | 46.5 | 68.3 | > 1000 | – | – |

| SMILES | EC50 (Hepatitis C virus; [4]) [µM] | EC90 (Hepatitis C virus; [4]) [µM] | CC50 at 72 h [1] [µM] | selectivity ratio [2] | IC50 [3] [µM] | EC50 (Hepatitis C virus) [µM] | EC90 (Hepatitis C virus) [µM] |
| --- | --- | --- | --- | --- | --- | --- | --- |
| C/C(=N/Nc1ncnc2sc(C)c(C)c12)c1ccccc1O | 0.384 | < 1.28 | 93.6 | 244 | – | – | – |
| C/C(=N\Nc1ncnc2sc3c(c12)CCCC3)c1ccccc1 | 33.6 | > 310 | 53.4 | 1.6 | – | – | – |
| COc1ccc(/C(C)=N/NC(=O)c2cc(O)cc(O)c2)c(OC)c1 | > 151 | > 151 | > 151 | – | – | – | – |
| COc1ccc(OC)c(/C(C)=N/Nc2ncnc3sc4c(c23)CCCC4)c1 | 53.6 | – | 98.5 | 1.8 | – | – | – |
| CCOc1cc(C)c(S(=O)(=O)N2CCN(Cc3ccc4c(c3)OCO4)CC2)cc1C | 34.5 | – | > 116 | > 3.4 | – | – | – |
| O=C(NNc1ncnc2sc3c(c12)CCCC3)c1cccc(O)c1 | 210 | > 220 | > 294 | > 1.4 | – | – | – |
| CCOC(=O)c1cnc2c(ccc3ccccc32)c1Nc1ccc(C(=O)OC)cc1 | 10.9 | – | 56.2 | 5.2 | – | – | – |
| C/C(=N/Nc1ncnc2sc(Cl)c(C)c12)c1ccccc1O | 0.17 | – | > 9.01 | > 56.1 | – | – | – |
| Cc1nc(NNC(=O)c2ccccn2)c2c3c(sc2n1)CCCC3 | 0.077 | 0.32 | > 2.95 | > 38.1 | – | – | – |
| C/C(=N\Nc1ncnc2sc3c(c12)CCCC3)c1cccnc1 | 79.4 | > 103 | > 309 | > 3.9 | – | – | – |
| O=C(NNc1ncnc2sc3c(c12)CCC3)c1cnccn1 | 0.0945 | < 0.256 | 2.97 | 31.4 | – | – | – |
| C/C(=N\Nc1ncnc2sc3c(c12)CCCC3)c1ccccn1 | 1.1 | 3.48 | 7.59 | 6.9 | – | – | – |
| C/C(=N\Nc1ncnc2sc3c(c12)CCCC3)c1ccc(O)cc1 | > 295 | > 295 | > 295 | – | – | – | – |
| Cc1cc(O)cc(O)c1/C=N/NC(=O)COc1ccc2ccccc2c1 | 1.9 | – | 51.9 | 27.3 | – | – | – |
| COc1cccc(C2=Nn3c(CN4CCC(C)CC4)nnc3SC2)c1 | 130 | > 139 | > 139 | > 1.1 | – | – | – |
| C/C(=N\Nc1ncnc2sc3c(c12)CCCC3)c1cccs1 | 23 | – | 46 | 2 | – | – | – |
| O=C(/C=C(/C(=O)O)c1ccccc1)Nc1ccc(N2CCN(CCO)CC2)cc1 | 65 | – | > 126 | > 0.19 | – | – | – |
| C/C(=N\Nc1ncnc2sc3c(c12)CCCC3)c1cc(Cl)ccc1Cl | 9.41 | 55.1 | > 256 | > 27.2 | – | – | – |
| O=C(N/N=C\c1cccnc1)c1cc(-c2ccc3c(c2)OCO3)n[nH]1 | > 149 | > 149 | > 149 | – | – | – | – |
| O=C(NNc1ncnc2sc3ccccc3c12)c1ccccn1 | 0.461 | 1.01 | 1.54 | 3.3 | – | – | – |
| CCOc1cc(C2C(C(=O)OC)=C(C)NC3=C2C(=O)CC(c2ccc(OC)c(OC)c2)C3)ccc1O (stereo not given) | 36 | – | > 101 | > 2.8 | – | – | – |
| C/C(=N/Nc1ncnc2sc3c(c12)CCC3)c1cnccn1 | 0.688 | < 0.839 | 1.12 | 1.6 | – | – | – |
| O=C(NNc1ncnc2sccc12)c1cc(O)ccc1O | 2.75 | 9.4 | > 165 | > 60 | – | – | – |
| COc1cc2nc(CN3CCC(C(N)=O)CC3)[nH]c(=O)c2cc1OC | > 144 | > 144 | > 144 | – | – | – | – |
| O=C(NNc1ncnc2sc3c(c12)CCCC3)c1ccc[nH]1 | 147 | – | 160 | 1.1 | – | – | – |
| C/C(=N\Nc1ncnc2sc3c(c12)CCCC3)c1cc(O)ccc1O (stereo in doubt; form 2) | – | – | > 282 | > 128 | – | < 2.2 | 135 |
| CCC[C@H](NC(=O)[C@@H]1[C@H]2CCC[C@H]2CN1C(=O)[C@@H](NC(=O)[C@@H](NC(=O)c1cnccn1)C1CCCCC1)C(C)(C)C)C(=O)C(=O)NC1CC1 [TELAPREVIR] | 0.8 | – | – | 58.8 | – | – | – |
